Measurements published in ChEMBL document CHEMBL4706596, “Synthesis, biological evaluation, in silico modeling and crystallization of novel small monocationic molecules with potent antiproliferative activity by dual mechanism” (Eur J Med Chem, 2020).

Experiments:
[1] = system: HeLa; assay: Antiproliferative activity against human HeLa cells assessed as inhibition of cell proliferation incubated for 72 hrs by MTT assay; assay type: functional
Outline: (§1)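 Cells seeded at 8 × 10³/well and held 18 h at 37 °C, 5% CO₂. Medium then replaced with compound at several concentrations for 72 h at 37 °C, followed by MTT viability read-out. GI50 is taken against cells given the maximum DMSO (0.25%), which is set as 100% viability. Dose-response curves come from at least three independent experiments run in triplicate and are reported as mean ± SE.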

[2] = system: HT-29; assay: Antiproliferative activity against human HT-29 cells assessed as inhibition of cell proliferation incubated for 72 hrs by MTT assay; assay type: functional; outline: as §1
[3] = system: RS4-11; assay: Antiproliferative activity against human RS4-11 cells assessed as inhibition of cell proliferation incubated for 72 hrs by MTT assay; assay type: functional; outline: as §1
[4] = system: CCRF-CEM; assay: Antiproliferative activity against human CCRF-CEM cells assessed as inhibition of cell proliferation incubated for 72 hrs by MTT assay; assay type: functional; outline: as §1
[5] = target: T1, Choline kinase alpha (Homo sapiens, UniProt P35790); assay: Binding affinity to human CKalpha1 assessed as dissociation constant by spectroflurometry
Outline: (§2)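 Purified human CK (cloned as reported earlier) at 1 µM was titrated with compound in 25 mM Tris, 150 mM NaCl, pH 7.5 at 25 °C. Compound ranges were 0.1–10 µM for CKα1 and 0.5–200 µM for CKβ. Tryptophan quenching was read with excitation at 280 nm, emission 300–400 nm and 5 nm slits. DMSO-matched controls were run, and Kd was fitted to a single-site model. Results are given as mean ± SD.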
Target sequence in this assay (P35790 whole entry): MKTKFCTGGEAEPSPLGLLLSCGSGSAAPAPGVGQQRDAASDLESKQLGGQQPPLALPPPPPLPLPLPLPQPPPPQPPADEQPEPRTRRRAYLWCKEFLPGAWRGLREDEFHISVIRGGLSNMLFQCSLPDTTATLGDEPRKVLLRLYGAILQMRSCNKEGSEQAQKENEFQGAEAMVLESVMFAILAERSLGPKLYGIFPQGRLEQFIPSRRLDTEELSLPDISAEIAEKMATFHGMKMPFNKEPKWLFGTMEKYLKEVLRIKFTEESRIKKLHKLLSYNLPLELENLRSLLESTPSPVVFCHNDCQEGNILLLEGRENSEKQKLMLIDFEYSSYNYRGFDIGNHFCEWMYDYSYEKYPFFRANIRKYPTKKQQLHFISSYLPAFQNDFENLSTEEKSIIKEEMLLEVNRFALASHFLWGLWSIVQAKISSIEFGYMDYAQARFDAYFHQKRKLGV

[6] = target: T1, Choline kinase alpha; assay: Inhibition of human CKalpha1 assessed as reduction in 14C incorporation from [methyl-14C]choline to […] at 30 uM using [methyl-14C]choline as substrate preincubated for 5 mins in presence of ATP and MgCl2 followed by substrate addition and measured after 10 mins by liquid scintillation counting method relative to control; conditions: time 15.0 min
Outline: (§3)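 Purified human CKα1 (20 ng) in 100 mM Tris pH 8.5 with 10 mM MgCl₂ and 10 mM ATP, DMSO ≤0.1%, was preincubated 5 min at 37 °C. Reaction was started with 1 mM [methyl-¹⁴C]choline (4500 dpm/nmol), run 10 min at 37 °C and stopped in boiling water. Product was separated by silica TLC, scraped and scintillation-counted against DMSO controls. At least three experiments were run; IC50 was obtained from sigmoidal dose-response fits.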
Target sequence in this assay (P35790 whole entry, looked up): as the sequence (P35790 whole entry) above

[7] = Inhibition of [methyl-14C]choline uptake in human HT-29 cells at 10 uM incubated for 10 mins followed by removal of medium containing compound and subsequent addition of [methyl-14C]choline measured after 5 mins relative to control; assay type: functional; conditions: HT-29, 10 min
Outline: (§4)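 Cells at 200,000/well were incubated for 10 min at 37 °C in medium with or without CKα1 inhibitor. The medium was then removed and cells were exposed to [methyl-¹⁴C]choline (31 Ci/mol) for 5 min at 37 °C. Uptake was stopped by aspiration and two ice-cold PBS washes containing choline. Inhibition is expressed as % of untreated control.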

[8] = Inhibition of [methyl-14C]choline uptake in human HT-29 cells at 30 uM incubated for 10 mins followed by removal of medium containing compound and subsequent addition of [methyl-14C]choline measured after 5 mins relative to control; assay type: functional; conditions: HT-29, 10 min; outline: as §4
[9] = Inhibition of [methyl-14C]choline uptake in human HepG2 cells at 10 uM incubated for 10 mins followed by removal of medium containing compound and subsequent addition of [methyl-14C]choline measured after 5 mins relative to control; assay type: functional; conditions: HepG2, 10 min; outline: as §4
[10] = Inhibition of [methyl-14C]choline uptake in human HepG2 cells at 30 uM incubated for 10 mins followed by removal of medium containing compound and subsequent addition of [methyl-14C]choline measured after 5 mins relative to control; assay type: functional; conditions: HepG2, 10 min; outline: as §4
[11] = target: T1, Choline kinase alpha; assay: Inhibition of human CKalpha1 assessed as reduction in 14C incorporation from [methyl-14C]choline to […] at 10 uM using [methyl-14C]choline as substrate preincubated for 5 mins in presence of ATP and MgCl2 followed by substrate addition and measured after 10 mins by liquid scintillation counting method relative to control; conditions: time 15.0 min; outline: as §3
Target sequence in this assay (P35790 whole entry, looked up): as the sequence (P35790 whole entry) above

[12] = target: T1, Choline kinase alpha; assay: Inhibition of human CKalpha1 assessed as reduction in 14C incorporation from [methyl-14C]choline to […] at 50 uM using [methyl-14C]choline as substrate preincubated for 5 mins in presence of ATP and MgCl2 followed by substrate addition and measured after 10 mins by liquid scintillation counting method relative to control; conditions: time 15.0 min; outline: as §3
Target sequence in this assay (P35790 whole entry, looked up): as the sequence (P35790 whole entry) above

[13] = target: Choline/ethanolamine kinase (Homo sapiens, UniProt Q9Y259); assay: Binding affinity to human CKbeta assessed as dissociation constant by spectroflurometry; outline: as §2
Chain of Choline/ethanolamine kinase (Q9Y259 whole entry): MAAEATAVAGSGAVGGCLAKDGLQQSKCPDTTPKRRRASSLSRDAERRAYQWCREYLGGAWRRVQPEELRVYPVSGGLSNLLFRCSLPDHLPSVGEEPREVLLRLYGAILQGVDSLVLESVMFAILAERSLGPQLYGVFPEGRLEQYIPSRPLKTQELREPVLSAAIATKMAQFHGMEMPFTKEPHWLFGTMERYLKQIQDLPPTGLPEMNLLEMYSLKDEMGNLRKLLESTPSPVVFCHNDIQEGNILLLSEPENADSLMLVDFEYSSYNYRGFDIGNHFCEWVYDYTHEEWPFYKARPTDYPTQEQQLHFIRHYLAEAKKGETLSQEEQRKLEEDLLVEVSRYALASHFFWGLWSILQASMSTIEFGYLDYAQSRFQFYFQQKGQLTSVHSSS

[14] = species: Homo sapiens; assay: Selectivity index, ratio of Kd for human CKbeta to Kd for human CKalpha1

Row | Compound | GI50 [1] | GI50 [2] | GI50 [3] | GI50 [4] | Kd [5] | inhibition [6] | inhibition at 10 µM [7] | inhibition at 30 µM [8] | inhibition at 10 µM [9] | inhibition at 30 µM [10] | inhibition [11] | inhibition [12] | Kd [13] | Ratio [14]
1 | c1ccc(-c2ccc(C[n+]3ccc(N4CCCC4)cc3)cc2)cc1 | 0.95 µM | 0.16 µM | 220 nM | 0.18 µM | 0.67 µM | 28% | 56.7% | 79.5% | 70.3% | 84.3% |  |  |  | 
2 | CN(c1ccccc1)c1cc[n+](Cc2ccc(C(F)(F)F)cc2)c2cc(Cl)ccc12 | 2.1 µM | 3 µM | 2700 nM | 2.1 µM |  |  |  |  |  |  |  |  |  | 
3 | FC(F)(F)c1ccc(C[n+]2ccc(N3CCCC3)cc2)cc1 | 42.1 µM | 8.1 µM | 7600 nM | 12 µM |  |  |  |  |  |  |  |  |  | 
4 | FC(F)(F)c1ccc(C[n+]2ccc(N3CCCCCC3)c3ccc(Cl)cc32)cc1 | 4.7 µM | 5.4 µM | 3200 nM | 4.6 µM |  | 52.7% |  |  |  |  | 34.7% |  |  | 
5 | FC(F)(F)c1ccc(C[n+]2ccc(N3CCCC3)c3ccc(Cl)cc32)cc1 | 15 µM | 12.9 µM | 1000 nM | 3 µM |  | 24.9% |  |  |  |  |  |  |  | 
6 | Clc1ccc2c(N3CCCC3)cc[n+](Cc3ccccc3)c2c1 | 19.6 µM | 4.1 µM | 1230 nM | 3.4 µM |  | 35% |  |  |  |  | 31.5% |  |  | 
7 | OC1C[N+]2(Cc3ccc(C(F)(F)F)cc3)CCC1CC2 (centres undefined) | 82.3 µM | > 100 µM | > 100000 nM | > 100 µM |  |  | 17.6% | 21.6% | 14.3% | 15.1% |  |  |  | 
8 | CN(C)c1cc[n+](Cc2ccc(-c3ccccc3)cc2)cc1 | 0.74 µM | 0.29 µM | 830 nM | 0.43 µM | 1.7 µM | 26.4% |  |  |  |  | 18.9% |  |  | 
9 | CN(C)c1ccncc1 |  |  |  |  | 35 µM |  |  |  |  |  |  |  |  | 
10 | CN(C)c1cc[n+](Cc2ccc(C(F)(F)F)cc2)cc1 | 23.2 µM | 11.2 µM | 7900 nM | 18 µM |  | 33.5% | 14.3% | 22.7% | 11.7% | 16.9% | 25.4% |  |  | 
11 | CN(c1ccccc1)c1ccnc2cc(Cl)ccc12 |  |  |  |  | 82 µM |  |  |  |  |  |  |  |  | 
12 | CN(C)c1cc[n+](Cc2ccccc2)cc1 | 44.2 µM | > 100 µM | 30300 nM | 54.3 µM | 14 µM | 37.2% |  |  |  |  |  |  |  | 
13 | FC(F)(F)c1ccc(C[N+]23CCC(CC2)CC3)cc1 | 90.8 µM | > 100 µM | > 100000 nM | > 100 µM |  | 24.7% | 9.1% | 2.4% | 5.1% | 17.7% | 8.07% |  |  | 
14 | c1ccc(C[n+]2ccc(N3CCCC3)cc2)cc1 | 66 µM | 38 µM | 8300 nM | 5.3 µM | 24 µM | 19.6% |  |  |  |  | 11.1% | 27.8% |  | 
15 | OC1C[N+]2(Cc3ccc(-c4ccccc4)cc3)CCC1CC2 (centres undefined) | 27.5 µM | 34 µM | 1700 nM | 16.9 µM |  | 53% |  |  |  |  | 45.6% |  |  | 
16 | CN(c1ccc(Cl)cc1)c1cc[n+](Cc2ccc(-c3ccccc3)cc2)cc1 | 0.91 µM | 0.23 µM | 140 nM | 0.3 µM |  |  | 78.4% | 95% | 83.3% | 94.8% |  |  |  | 
17 | CN(c1ccccc1)c1cc[n+](Cc2ccccc2)c2cc(Cl)ccc12 | 16.3 µM | 4.5 µM | 3000 nM | 2.2 µM | 0.89 µM | 28.4% |  |  |  |  | 23.1% | 18.6% | 36 µM | 41
18 | Clc1ccc2c(N3CCCCCC3)cc[n+](Cc3ccccc3)c2c1 | 16.2 µM | 4.6 µM | 30 nM | 0.56 µM | 0.4 µM | 27.5% |  |  |  |  | 35.8% | 38.7% | 33 µM | 83
19 | Clc1ccc2c(N3CCCCCC3)ccnc2c1 |  |  |  |  | 45 µM |  |  |  |  |  |  |  |  | 
20 | c1cc(N2CCCC2)ccn1 |  |  |  |  | 49 µM |  |  |  |  |  |  |  |  | 
21 | Clc1ccc2c(N3CCCC3)cc[n+](Cc3ccc(-c4ccccc4)cc3)c2c1 | 0.28 µM | 0.04 µM | 50 nM | 0.04 µM |  | 46.3% |  |  |  |  | 36.9% |  |  | 
22 | c1ccc(-c2ccc(C[n+]3ccc(N4CCCCCC4)c4ccccc43)cc2)cc1 | 14.8 µM | 17.5 µM | 12800 nM | 8.6 µM |  |  |  |  |  |  |  |  |  | 
23 | c1ccc(-c2ccc(C[N+]34CCC(CC3)CC4)cc2)cc1 | 29.9 µM | 24.7 µM | 2600 nM | 11.8 µM |  | 30.2% |  |  |  |  | 26.6% |  |  | 
24 | CN(c1ccc(Cl)cc1)c1cc[n+](Cc2ccc(C(F)(F)F)cc2)c2cc(Cl)ccc12 | 2.6 µM | 1.3 µM | 1300 nM | 2 µM |  | 14.5% |  |  |  |  | 10.4% |  |  | 
